Reference: paper PMC7321800 (Journal of immunology (Baltimore, Md. : 1950), 2020)
≈ marks a conversion by molar mass, not a printed value. Where “and” joins values, the source holds several entries; their conditions need not be identical. Equal entries are not always repeated. Entries after “also recorded” stand apart in the source; their conditions may differ. Where two headings read alike, the source gives them in different places.

Columns and labels:
N. gonorrhoeae F62 ΔlgtD [1] = experiment: Silver-stained SDS-PAGE of LOS; format: cell-based, Neisseria gonorrhoeae; conditions: media containing CMP-NulO 100 µg/ml
How it was run: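 F62 ΔlgtD was grown in liquid media with or without test compound. Protease K-treated (100 µg/ml) lysates were run on 16.5% Tris-Tricine gels with Tris-Tricine cathode buffer, and LOS was silver-stained. Slower LOS mobility than bacteria grown without test compound was taken to indicate NulO addition.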

N. gonorrhoeae [2] = conditions: cited from earlier work; for Eradication of oropharyngeal infection: men who have sex with men and commercial sex workers
[3] = biological target: T1, N. gonorrhoeae LOS sialyltransferase (Lst) (Neisseria gonorrhoeae, UniProt P72074); experiment: Utilization of CMP-NulO as substrate by LOS sialyltransferase; format: biochemical; conditions: transfer of NulO to LNnT LOS
N. gonorrhoeae F62 ΔlgtD [4] = experiment: Serum bactericidal assay with pooled normal human serum; format: cell-based, Neisseria gonorrhoeae; conditions: CMP-NulO added 15 min before or 15 min after CMP-Neu5Ac; 3.3% and 10% NHS
N. gonorrhoeae F62 ΔlgtD [5] = conditions: bacteria fed with the CMP salts; cited from earlier work
[6] = system: FH purified from human plasma; conditions: compared with Neu5Ac; cited from earlier work
[7] = system: FH purified from human plasma; experiment: Factor H binding to bacteria by flow cytometry; conditions: for FH binding (fluorescence) relative to that seen with Neu5Ac substituted LOS / Decrease in FH binding fluorescence relative to Neu5Ac: NulO capped LNnT LOS
[8] = biological target: T1, N. gonorrhoeae LOS sialyltransferase (Lst); conditions: tested as CMP salts; cited from earlier work
N. gonorrhoeae H041 [9] = experiment: Mouse vaginal colonization model, wild-type BALB/c mice; format: in vivo; conditions: strain H041; for Efficacy in clearing gonococcal colonization: 10 µg intravaginally daily, wild-type BALB/c mice; for First day with significantly lower CFU counts than saline control: 10 µg/d intravaginally, two-way ANOVA, Dunnett
N. gonorrhoeae [10] = conditions: cited from earlier work
[11] = Stability of CMP-NulOs in solution; format: physicochemical
N. gonorrhoeae H041 [12] = conditions: intravaginal administration; cited from earlier work
[13] = system: N. gonorrhoeae strain H041; experiment: Mouse vaginal colonization model, human FH/C4BP transgenic mice; format: in vivo
How it was run: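 Premarin-treated human FH/C4BP transgenic BALB/c mice, 6-8 weeks old and in diestrus, were infected intravaginally with strain H041 (n=6/group). Test compound was given intravaginally once daily, starting 2 h before infection; the 10 µg dose was given as 1 mg/ml in sterile H2O. Saline was the vehicle control. Bacterial burden was followed over time, and areas under the curve were compared by nonparametric rank sum test.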

N. gonorrhoeae [14] = experiment: Mouse vaginal colonization model, Cmah−/− mice; format: in vivo
[15] = F62 ΔlgtD grown with the CMP-NulO

T1 sequence (P72074 whole entry): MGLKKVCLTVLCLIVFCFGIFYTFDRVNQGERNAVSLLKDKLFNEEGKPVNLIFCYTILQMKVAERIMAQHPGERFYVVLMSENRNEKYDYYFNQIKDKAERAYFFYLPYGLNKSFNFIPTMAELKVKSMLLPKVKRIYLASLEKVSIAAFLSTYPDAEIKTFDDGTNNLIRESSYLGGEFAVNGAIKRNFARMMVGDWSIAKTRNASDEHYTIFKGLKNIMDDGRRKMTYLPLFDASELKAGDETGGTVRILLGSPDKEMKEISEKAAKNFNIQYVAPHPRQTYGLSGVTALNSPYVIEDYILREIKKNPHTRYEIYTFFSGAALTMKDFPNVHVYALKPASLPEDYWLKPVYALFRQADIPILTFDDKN

## CC(=O)NC1C(OC(C)=O)CC(OP(=O)(O)OCC2OC(n3ccc(N)nc3=O)C(O)C2O)(C(=O)O)OC1C(O)C(O)CO (stereo not drawn) [CMP-Neu4,5Ac2]
N. gonorrhoeae F62 ΔlgtD [1]
  Migration of LOS on silver-stained 16.5% Tricine gel: no change in migration of LOS

## O=c1ccc2ncc(=O)n3c2n1C[C@H]3CN1CCC(NCc2cc3c(cn2)OCCC3)CC1 [gepotidacin]
N. gonorrhoeae [2]
  Treatment of uncomplicated urogenital infections: appear promising
  Eradication of oropharyngeal infection: failures to eradicate oropharyngeal infection

## [N-]=[N+]=N[C@@H](C1O[C@](OP(=O)(O)OC[C@H]2O[C@@H](n3ccc(N)nc3=O)C(O)C2O)(C(=O)O)CC(O)[C@H]1O)[C@H](O)CO (stereo partly drawn) [CMP-Kdn7N3]
[3]
  Substrate for Lst: served as substrates for Lst
N. gonorrhoeae F62 ΔlgtD [4]
  Prevention of Neu5Ac-mediated serum resistance: ineffective in preventing CMP-Neu5Ac-mediated serum resistance

## CC(=O)N[C@@H]([C@@H]1O[C@](O)(C(=O)O)C[C@H](O)[C@H]1NC(C)=O)[C@@H](C)O [Leg5,7Ac2]
N. gonorrhoeae F62 ΔlgtD [5]
  Effect of NulO incorporation into LOS on bacterial resistance to complement: did not enhance bacterial resistance to complement
[6]
  FH binding to gonococci with NulO capped LNnT LOS: lack of detectable FH binding
[7]; F62 ΔlgtD grown with the CMP-NulO, NulO substituted LOS
  FH binding compared with unsialylated bacteria: did not bind FH above levels seen with unsialylated bacteria
[8]
  Utilization by Lst: utilized by Lst

## CC(=O)N[C@H]([C@@H]1O[C@](OP(=O)(O)OC[C@H]2O[C@@H](n3ccc(N)nc3=O)[C@H](O)[C@@H]2O)(C(=O)O)C[C@H](O)[C@@H]1NC(C)=O)[C@H](C)O [CMP-Pse5,7Ac2]
[8]
  Utilization by Lst: not utilized by Lst

## Nc1ccn([C@@H]2O[C@H](COP(=O)(O)O[C@@]3(C(=O)O)C[C@H](O)[C@@H](O)[C@H]([C@H](O)[C@H](O)CO)O3)[C@@H](O)[C@H]2O)c(=O)n1 [CMP-Kdn, CMP-ketodeoxynonulosonate]
[3]
  Substrate for Lst: served as substrates for Lst
N. gonorrhoeae H041 [9]
  Efficacy in clearing gonococcal colonization: equally efficacious; also recorded: as efficacious as CMP-Leg5,7Ac2
  First day with significantly lower CFU counts than saline control: 2 days
N. gonorrhoeae F62 ΔlgtD [4]
  Prevention of Neu5Ac-mediated serum resistance: effectively prevented Neu5Ac-mediated serum resistance only when added first

## CO[C@H](CO)[C@@H](O)[C@@H]1OC(O)(C(=O)O)C[C@H](O)[C@H]1NC(=O)CO (stereo partly drawn) [Neu5Gc8Me, reference compound]
[6]
  FH binding to gonococci with NulO capped LNnT LOS: lack of detectable FH binding
[8]
  Utilization by Lst: utilized by Lst

## CC(=O)N[C@H]1[C@H]([C@H](O)[C@H](O)COC(C)=O)OC(O)(C(=O)O)C[C@@H]1O (stereo partly drawn) [Neu5,9Ac2]
[7]; [15]
  FH binding (fluorescence) relative to that seen with Neu5Ac substituted LOS: ~ 30%
[7]
  Decrease in FH binding fluorescence relative to Neu5Ac: ~ 70%

## CC(=O)N[C@H]1[C@H]([C@H](O)[C@H](O)CN=[N+]=[N-])OC(OP(=O)(O)OC[C@H]2O[C@@H](n3ccc(N)nc3=O)[C@H](O)[C@@H]2O)(C(=O)O)C[C@@H]1O (stereo partly drawn) [CMP-Neu5Ac9N3]
N. gonorrhoeae H041 [9]
  Efficacy in clearing gonococcal colonization: equally efficacious; also recorded: as efficacious as CMP-Leg5,7Ac2
  First day with significantly lower CFU counts than saline control: 2 days

## CC(=O)N[C@H]1[C@H]([C@H](O)[C@H](O)COC(C)=O)O[C@@](OP(=O)(O)OC[C@H]2O[C@@H](n3ccc(N)nc3=O)[C@H](O)[C@@H]2O)(C(=O)O)C[C@@H]1O [CMP-Neu5,9Ac2]
N. gonorrhoeae H041 [9]
  Efficacy in clearing gonococcal colonization: ineffective
N. gonorrhoeae F62 ΔlgtD [4]
  Prevention of Neu5Ac-mediated serum resistance: rendered F62 ΔlgtD susceptible to 10% NHS, but not 3.3% NHS

## CO/N=C(\C(=O)N[C@@H]1C(=O)N2C(C(=O)O)=C(CSc3nc(=O)c(=O)[nH]n3C)CS[C@H]12)c1csc(N)n1 [ceftriaxone]
N. gonorrhoeae [10]; strain CTX-r Spain
  MIC: > 2 µg/mL
N. gonorrhoeae [10]; strain H041 (WHO X)
  MIC: 2 to 4 µg/mL
N. gonorrhoeae [10]; strain SD-1
  MIC: 0.094 µg/mL (≈ 0.169 µM)
N. gonorrhoeae [10]; strain UMNJ60_06UM (NJ-60)
  MIC: 0.38 µg/mL (≈ 0.685 µM)

## CC[C@H]1OC(=O)[C@@](C)(F)C(=O)[C@H](C)[C@@H](O[C@@H]2O[C@H](C)C[C@H](N(C)C)[C@H]2O)[C@](C)(OC)C[C@@H](C)C(=O)[C@H](C)[C@H]2N(CCCCn3cc(-c4cccc(N)c4)nn3)C(=O)O[C@]12C [Solithromycin, solithromycin]
N. gonorrhoeae [2]; phase III trial
  Non-inferiority versus ceftriaxone plus azithromycin: failed to meet non-inferiority criteria

## C[C@@H]1CN2c3c(cc4c(N5C(=O)OC[C@@H]5C)noc4c3F)CC3(C(=O)NC(=O)NC3=O)[C@H]2[C@H](C)O1 [Zoliflodacin, zoliflodacin]
N. gonorrhoeae [2]
  Treatment of uncomplicated urogenital infections: appear promising
  Eradication of oropharyngeal infection: failures to eradicate oropharyngeal infection

## CC(=O)N[C@@H]([C@@H]1O[C@](OP(=O)(O)OC[C@H]2O[C@@H](n3ccc(N)nc3=O)[C@H](O)[C@@H]2O)(C(=O)O)C[C@H](O)[C@H]1NC(C)=O)[C@@H](C)O [CMP-Leg5,7Ac2]
[11]; 6 weeks at 4 °C, pH 7
  Percentage of intact CMP-NulO relative to t0: Greater than 90%
[11]; 1 h, pH 4 (data not shown)
  Percentage of intact CMP-NulO relative to t0: greater than 50%
[11]; 4 h, pH 4, 37 °C
  Percentage of intact CMP-NulO relative to t0: 4%
[11]; 24 h at 37 °C, pH 5
  Percentage of intact CMP-NulO relative to t0: about 54%
[11]; 3 days at 20 °C, pH 7
  Percentage of intact CMP-NulO relative to t0: Greater than 90%
[11]; descending order: CMP-Leg5,7Ac2, CMP-Neu5Ac9N3, CMP-Neu5Ac, CMP-Kdn, pH 4-7, 4-37 °C
  Relative stability over all test conditions: most stable
N. gonorrhoeae H041 [12]
  Duration and burden of vaginal colonization of multidrug-resistant N. gonorrhoeae in mice: decreased the duration and reduced the burden of vaginal colonization
[13]; 1 µg/day intravaginally
  Efficacy: ineffective
[13]; 5 µg/day intravaginally
  Efficacy: progressively increasing efficacy; also recorded: cleared infection significantly faster
[13]; 10 µg/day intravaginally
  Efficacy: progressively increasing efficacy; also recorded: cleared infection significantly faster
N. gonorrhoeae H041 [9]
  Efficacy in clearing gonococcal colonization: equally efficacious
  First day with significantly lower CFU counts than saline control: 1 days
N. gonorrhoeae [14]; strain 398078, 10 µg daily
  AUC (log10 CFU): zero
N. gonorrhoeae [14]; strain 398078, swabs taken 24 h after infection, 10 µg daily
  Detection of bacteria in treated animals on day 1: unable to detect
N. gonorrhoeae [14]; strains F62 ΔlgtD and H041, 10 µg daily intravaginally
  Efficacy (rate of clearance and bacterial burden compared to saline): effective against both strains
N. gonorrhoeae F62 ΔlgtD [4]
  Prevention of Neu5Ac-mediated serum resistance: blocked CMP-Neu5Ac-mediated serum resistance when added after CMP-Neu5Ac

## O=C(O)C(=O)C[C@H](O)[C@@H](O)[C@@H](O)[C@H](O)[C@H](O)CO [Kdn, 3-deoxy-D-glycero-D-galacto-nonulosonic acid]
[7]; [15]
  FH binding (fluorescence) relative to that seen with Neu5Ac substituted LOS: ~ 60% and ~ 62%
[7]
  Decrease in FH binding fluorescence relative to Neu5Ac: ~ 40%

## C=CC1=C(C(=O)O)N2C(=O)[C@@H](NC(=O)/C(=N\OCC(=O)O)c3csc(N)n3)[C@H]2SC1 [cefixime]
N. gonorrhoeae [10]; strain SD-1
  MIC: 0.125 µg/mL (≈ 0.276 µM)

## [N-]=[N+]=N[C@@H]([C@H](O)[C@H](O)[C@@H](O)CC(=O)C(=O)O)[C@H](O)CO [Kdn7N3, 3,7-dideoxy-7-azido-D-glycero-D-galacto-nonulosonic acid]
[7]; [15]
  FH binding (fluorescence) relative to that seen with Neu5Ac substituted LOS: ~ 60% and ~ 62%

## O=C(CO)N[C@H]1[C@H]([C@H](O)[C@H](O)CO)OC(O)(C(=O)O)C[C@@H]1O (stereo partly drawn) [Neu5Gc, reference compound]
[6]
  FH binding to gonococci with NulO capped LNnT LOS: no impact
[8]
  Utilization by Lst: utilized by Lst

## CC(=O)N[C@H]1[C@H]([C@H](O)[C@H](O)CN=[N+]=[N-])OC(O)(C(=O)O)C[C@@H]1O (stereo partly drawn) [Neu5Ac9N3]
N. gonorrhoeae F62 ΔlgtD [5]
  Effect of NulO incorporation into LOS on bacterial resistance to complement: did not enhance bacterial resistance to complement
[6]
  FH binding to gonococci with NulO capped LNnT LOS: lack of detectable FH binding
[8]
  Utilization by Lst: utilized by Lst
